Columns and labels:
[1] = molecular target: 5-hydroxytryptamine receptor 4 (Cavia porcellus) (UniProt O70528); experiment: Ability to displace [3H]GR-113808 from 5-hydroxytryptamine 4 receptor at concentration of 10e-8 M in guinea pig
Method in brief: (§1)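 Guinea pig striatal membranes (males, 220–224 g) in 50 mM HEPES pH 7.4, incubated in duplicate at 37 °C for 30 min with 0.6 nM [3H]GR 113808. Filtration on polyethylenimine-soaked GF/B filters. Nonspecific binding with 10 μM 5-HT. Screened as percent inhibition at 10⁻⁶ and 10⁻⁸ M; Ki derived for compounds giving over 40% inhibition at 10⁻⁸ M.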

[2] = molecular target: 5-hydroxytryptamine receptor 4 (Cavia porcellus, UniProt O70528); experiment: Ability to displace [3H]GR-113808 from 5-hydroxytryptamine 4 receptor; method in brief: as §1
5-hydroxytryptamine receptor 4 (Cavia porcellus, UniProt O70528), sequence (O70528 whole entry): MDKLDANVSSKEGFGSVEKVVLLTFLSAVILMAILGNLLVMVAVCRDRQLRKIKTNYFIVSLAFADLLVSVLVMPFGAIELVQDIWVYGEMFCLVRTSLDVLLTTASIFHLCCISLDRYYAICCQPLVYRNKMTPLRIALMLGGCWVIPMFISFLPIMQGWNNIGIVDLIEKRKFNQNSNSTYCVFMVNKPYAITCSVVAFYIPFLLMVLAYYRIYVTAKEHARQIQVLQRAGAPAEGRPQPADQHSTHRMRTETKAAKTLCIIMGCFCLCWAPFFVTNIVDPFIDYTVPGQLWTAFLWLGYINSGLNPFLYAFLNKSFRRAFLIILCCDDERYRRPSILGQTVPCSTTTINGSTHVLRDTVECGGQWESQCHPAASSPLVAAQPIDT

[3] = molecular target: 5-hydroxytryptamine receptor 4 (Cavia porcellus) (UniProt O70528); experiment: Ability to displace [3H]GR-113808 from 5-hydroxytryptamine 4 receptor at concentration of 10e-6 M in guinea pig; method in brief: as §1
[4] = molecular target: Histamine H2 receptor (Rattus norvegicus) (UniProt P25102); experiment: Ability to displace [3H]tiotidine from histamine-H2 receptor at concentration of 10e-5 M
Histamine H2 receptor (Rattus norvegicus), sequence (P25102 whole entry): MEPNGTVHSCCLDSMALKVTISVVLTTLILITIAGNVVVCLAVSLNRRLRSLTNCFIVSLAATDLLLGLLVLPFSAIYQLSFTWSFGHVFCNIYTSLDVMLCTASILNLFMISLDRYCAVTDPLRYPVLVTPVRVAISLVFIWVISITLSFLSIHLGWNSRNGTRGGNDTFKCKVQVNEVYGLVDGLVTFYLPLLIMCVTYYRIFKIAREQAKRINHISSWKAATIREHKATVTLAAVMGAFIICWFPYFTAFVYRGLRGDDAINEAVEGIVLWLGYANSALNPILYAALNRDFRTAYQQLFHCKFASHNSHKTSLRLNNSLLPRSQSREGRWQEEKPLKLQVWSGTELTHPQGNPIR

Mus musculus [5] = experiment: Antinociceptive activity in the mouse writhing test after intraperitoneal dose of 0.01 mg/kg; format: functional
Method in brief: (§2)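 Male OF1 mice (20–24 g), groups of eight. Compounds in saline given ip (10 mL/kg) 15 min before ip 0.6% aqueous acetic acid (10 mL/kg). Stretches per animal counted over 10 min, starting 10 min after acid. Stretch defined as back arching, pelvic rotation and hind limb extension. Data are mean ± SEM; ANOVA then Fisher PLSD.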

[6] = molecular target: 5-hydroxytryptamine receptor 2B (Homo sapiens, UniProt P41595); experiment: Ability to displace [3H]5-HT from 5-hydroxytryptamine 2B receptor
[7] = molecular target: Beta-2 adrenergic receptor (Homo sapiens) (UniProt P07550); experiment: Ability to displace [3H]CGP-12177 from Beta-2 adrenergic receptor at concentration of 10e-7 M
Beta-2 adrenergic receptor (Homo sapiens), sequence (P07550 whole entry, looked up): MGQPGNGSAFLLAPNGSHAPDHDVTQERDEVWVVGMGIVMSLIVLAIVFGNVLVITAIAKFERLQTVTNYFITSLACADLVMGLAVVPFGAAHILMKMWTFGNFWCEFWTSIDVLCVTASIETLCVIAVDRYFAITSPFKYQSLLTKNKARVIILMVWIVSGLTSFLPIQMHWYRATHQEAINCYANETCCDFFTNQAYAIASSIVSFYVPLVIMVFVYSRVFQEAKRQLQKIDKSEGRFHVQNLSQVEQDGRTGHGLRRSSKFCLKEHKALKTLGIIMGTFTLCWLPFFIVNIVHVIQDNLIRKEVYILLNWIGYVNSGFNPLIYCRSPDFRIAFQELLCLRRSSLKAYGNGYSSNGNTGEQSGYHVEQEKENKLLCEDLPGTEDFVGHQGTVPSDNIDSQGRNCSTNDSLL

[8] = molecular target: 5-hydroxytryptamine receptor 6 (Homo sapiens) (UniProt P50406); experiment: Ability to displace [125I]LSD […] from 5-hydroxytryptamine 6 receptor at concentration of 10e-6 M
5-hydroxytryptamine receptor 6 (Homo sapiens), sequence (P50406 whole entry): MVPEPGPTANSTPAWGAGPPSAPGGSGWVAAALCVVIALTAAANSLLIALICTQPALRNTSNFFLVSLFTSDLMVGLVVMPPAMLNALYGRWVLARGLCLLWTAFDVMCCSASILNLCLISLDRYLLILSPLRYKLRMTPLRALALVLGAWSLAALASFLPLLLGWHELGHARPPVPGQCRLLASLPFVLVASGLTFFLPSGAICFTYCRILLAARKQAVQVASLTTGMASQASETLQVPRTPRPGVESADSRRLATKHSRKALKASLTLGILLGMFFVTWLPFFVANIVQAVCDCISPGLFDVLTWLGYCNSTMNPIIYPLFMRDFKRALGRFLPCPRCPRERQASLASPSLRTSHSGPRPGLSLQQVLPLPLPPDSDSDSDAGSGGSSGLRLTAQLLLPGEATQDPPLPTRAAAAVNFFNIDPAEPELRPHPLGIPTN

[9] = molecular target: Sodium-dependent dopamine transporter (Rattus norvegicus) (UniProt P23977); experiment: Ability to recapture DA by displace [3H]GBR-12935 from dopamine transporter at concentration of 10e-5 M
Sodium-dependent dopamine transporter (Rattus norvegicus), sequence (P23977 whole entry): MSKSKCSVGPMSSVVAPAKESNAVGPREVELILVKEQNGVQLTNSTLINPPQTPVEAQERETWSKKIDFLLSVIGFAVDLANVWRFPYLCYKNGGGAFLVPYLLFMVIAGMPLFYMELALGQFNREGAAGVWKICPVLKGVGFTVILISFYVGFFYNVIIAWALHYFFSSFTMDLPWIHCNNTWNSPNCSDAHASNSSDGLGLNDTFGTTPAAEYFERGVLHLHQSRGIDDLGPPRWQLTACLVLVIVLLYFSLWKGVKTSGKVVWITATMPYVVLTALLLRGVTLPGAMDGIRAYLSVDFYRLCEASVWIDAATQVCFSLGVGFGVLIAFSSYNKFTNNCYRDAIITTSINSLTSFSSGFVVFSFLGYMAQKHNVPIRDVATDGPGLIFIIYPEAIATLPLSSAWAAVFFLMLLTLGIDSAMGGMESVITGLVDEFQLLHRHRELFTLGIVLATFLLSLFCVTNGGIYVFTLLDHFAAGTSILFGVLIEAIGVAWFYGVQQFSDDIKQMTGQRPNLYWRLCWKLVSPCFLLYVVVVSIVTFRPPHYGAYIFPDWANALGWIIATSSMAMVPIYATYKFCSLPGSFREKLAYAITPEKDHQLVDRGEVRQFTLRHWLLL

[10] = Ability to recaprure NAD using [3H]nisoxetine at concentration of 10e-5 M
[11] = molecular target: Beta-1 adrenergic receptor (Homo sapiens) (UniProt P08588); experiment: Ability to displace [3H]CGP-12177 from Beta-1 adrenergic receptor at concentration of 10e-5 M
Beta-1 adrenergic receptor (Homo sapiens), sequence (P08588 whole entry, looked up): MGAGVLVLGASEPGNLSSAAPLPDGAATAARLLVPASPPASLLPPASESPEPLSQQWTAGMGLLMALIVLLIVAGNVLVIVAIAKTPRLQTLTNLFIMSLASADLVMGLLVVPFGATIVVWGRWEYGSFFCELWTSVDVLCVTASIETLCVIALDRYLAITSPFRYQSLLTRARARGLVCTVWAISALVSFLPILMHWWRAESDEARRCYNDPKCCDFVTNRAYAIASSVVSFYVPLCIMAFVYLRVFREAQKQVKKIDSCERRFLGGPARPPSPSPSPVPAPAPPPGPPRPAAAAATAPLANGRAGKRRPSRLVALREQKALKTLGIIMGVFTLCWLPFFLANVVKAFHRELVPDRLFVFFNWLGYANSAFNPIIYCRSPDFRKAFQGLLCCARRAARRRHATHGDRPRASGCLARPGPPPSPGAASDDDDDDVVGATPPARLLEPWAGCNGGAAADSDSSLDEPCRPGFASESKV

[12] = molecular target: Beta-2 adrenergic receptor (Homo sapiens) (UniProt P07550); experiment: Ability to displace [3H]-CGP-12,177 from adrenergic Beta-2 adrenergic receptor at concentration of 10e-5 M
Mus musculus [13] = experiment: Antinociceptive activity in the mouse writhing test after intraperitoneal dose of 0.1 mg/kg; p<0.05.; format: functional; method in brief: as §2
Mus musculus [14] = experiment: Antinociceptive activity in the mouse writhing test before administration of the compound; format: functional; method in brief: as §2
[15] = molecular target: 5-hydroxytryptamine receptor 6 (Homo sapiens) (UniProt P50406); experiment: Ability to displace [125I]LSD […] from 5-hydroxytryptamine 6 receptor at concentration of 10e-8 M
D(1A) dopamine receptor = D(1A) dopamine receptor (Mus musculus, UniProt Q61616); experiment: Ability to displace [3H]SCH-23390 from Dopamine receptor D1
[16] = molecular target: 5-hydroxytryptamine receptor 7 (Homo sapiens) (UniProt P34969); experiment: Ability to displace [125I]LSD […] from 5-hydroxytryptamine 7 receptor at concentration of 10e-8 M
5-hydroxytryptamine receptor 7 (Homo sapiens), sequence (P34969 whole entry): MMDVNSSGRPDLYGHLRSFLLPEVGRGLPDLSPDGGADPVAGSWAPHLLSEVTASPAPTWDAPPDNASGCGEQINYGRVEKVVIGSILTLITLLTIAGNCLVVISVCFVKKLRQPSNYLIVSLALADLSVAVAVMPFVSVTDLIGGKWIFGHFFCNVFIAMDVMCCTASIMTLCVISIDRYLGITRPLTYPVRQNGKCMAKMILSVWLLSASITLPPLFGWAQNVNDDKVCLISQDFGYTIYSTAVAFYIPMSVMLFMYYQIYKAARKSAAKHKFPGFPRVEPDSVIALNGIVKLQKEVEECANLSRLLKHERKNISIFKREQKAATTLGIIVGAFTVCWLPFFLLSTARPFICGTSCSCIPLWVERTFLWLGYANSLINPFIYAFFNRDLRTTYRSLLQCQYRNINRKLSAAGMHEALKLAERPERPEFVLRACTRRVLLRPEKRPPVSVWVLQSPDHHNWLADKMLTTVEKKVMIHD

[17] = molecular target: 5-hydroxytryptamine receptor 4 (Mus musculus, UniProt P97288); experiment: Ability to displace [3H]GR-113808 from mouse 5-hydroxytryptamine 4 receptor in COS7 cells; format: cell-based, COS-7
Mus musculus [18] = experiment: Compound was tested at toxic doses of 12.5-25-50 mg/kg in mice; Convulsions.; format: ADME, organism-based; settings: in vivo
Vasopressin V1b receptor = Vasopressin V1b receptor (Rattus norvegicus, UniProt P48974); experiment: Ability to displace [3H]AVP from vasopressin V1 receptor
Mus musculus [19] = experiment: Antinociceptive activity in the mouse writhing test after intraperitoneal dose of 1 mg/kg; p<0.01; format: functional; method in brief: as §2
[20] = molecular target: 5-hydroxytryptamine receptor 2A (Homo sapiens, UniProt P28223); experiment: Ability to displace [3H]-ketanserin from 5-hydroxytryptamine 2A receptor
[21] = molecular target: Histamine H1 receptor (Homo sapiens) (UniProt P35367); experiment: Ability to displace [3H]mepyramine from histamine H1 receptor at concentration of 10e-7 M
Histamine H1 receptor (Homo sapiens), sequence (P35367 whole entry): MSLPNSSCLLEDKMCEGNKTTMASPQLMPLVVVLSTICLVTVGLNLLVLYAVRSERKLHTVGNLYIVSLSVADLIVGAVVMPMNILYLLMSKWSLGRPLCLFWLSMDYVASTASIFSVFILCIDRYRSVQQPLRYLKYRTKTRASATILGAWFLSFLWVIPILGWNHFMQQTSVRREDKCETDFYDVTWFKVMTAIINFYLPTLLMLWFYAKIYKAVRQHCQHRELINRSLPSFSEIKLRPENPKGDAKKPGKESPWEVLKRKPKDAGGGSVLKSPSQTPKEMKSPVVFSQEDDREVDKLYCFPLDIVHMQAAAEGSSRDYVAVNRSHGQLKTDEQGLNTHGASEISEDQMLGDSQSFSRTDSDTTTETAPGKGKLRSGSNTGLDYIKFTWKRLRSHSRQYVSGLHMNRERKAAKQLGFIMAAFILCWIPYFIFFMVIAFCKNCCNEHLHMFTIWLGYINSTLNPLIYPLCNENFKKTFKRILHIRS

Vasopressin V2 receptor = Vasopressin V2 receptor (Sus scrofa, UniProt P32307); experiment: Ability to displace [3H]AVP from Vasopressin V2 receptor
Vasopressin V2 receptor, sequence (P32307 whole entry): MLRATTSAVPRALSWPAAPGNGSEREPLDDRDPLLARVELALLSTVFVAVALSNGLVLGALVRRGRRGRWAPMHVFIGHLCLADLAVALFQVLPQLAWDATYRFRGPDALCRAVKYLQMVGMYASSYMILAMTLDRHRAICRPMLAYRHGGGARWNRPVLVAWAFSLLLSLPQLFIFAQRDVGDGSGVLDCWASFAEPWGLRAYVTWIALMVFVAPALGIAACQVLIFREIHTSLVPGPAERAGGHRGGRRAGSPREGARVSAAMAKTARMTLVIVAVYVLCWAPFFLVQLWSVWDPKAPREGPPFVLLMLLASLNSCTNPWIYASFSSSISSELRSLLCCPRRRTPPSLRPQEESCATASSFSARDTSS

[22] = Lethal dose of the compound; format: ADME
Method in brief: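 Male OF1 mice (20–24 g), in groups of four, received graded ip doses (12.5, 25, 50 mg/kg) in saline (10 mL/kg).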

[23] = molecular target: 5-hydroxytryptamine receptor 2C (Homo sapiens, UniProt P28335); experiment: Ability to displace [3H]mesulergine from 5-hydroxytryptamine 2C receptor
Mus musculus [24] = experiment: Compound was tested at subtoxic doses of 12.5-25-50 mg/kg in mice; Symptoms are Hypoactivity,relaxation,Passivity.; format: ADME, organism-based; settings: in vivo
[25] = Ability to recaprure NAD using [3H]-nisoxatine at concentration of 10e-7 M
[26] = molecular target: 5-hydroxytryptamine receptor 1A (Mus musculus, UniProt Q64264); experiment: Ability to displace [3H]8-OH-DPAT from 5-hydroxytryptamine 1A receptor
[27] = molecular target: Sodium-dependent dopamine transporter (Rattus norvegicus) (UniProt P23977); experiment: Ability to recapture DA by displace [3H]GBR-12935 from dopamine transporter at concentration of 10e-7 M
[28] = molecular target: 5-hydroxytryptamine receptor 7 (Homo sapiens) (UniProt P34969); experiment: Ability to displace [125I]LSD […] from 5-hydroxytryptamine 7 receptor at concentration of 10e-6 M
[29] = molecular target: Sodium-dependent serotonin transporter (Homo sapiens) (UniProt P31645); experiment: Ability to recapture 5-HT by displace [3H]paroxetine at serotonin transporter at concentration of 10e-7 M
Sodium-dependent serotonin transporter (Homo sapiens), sequence (P31645 whole entry, looked up): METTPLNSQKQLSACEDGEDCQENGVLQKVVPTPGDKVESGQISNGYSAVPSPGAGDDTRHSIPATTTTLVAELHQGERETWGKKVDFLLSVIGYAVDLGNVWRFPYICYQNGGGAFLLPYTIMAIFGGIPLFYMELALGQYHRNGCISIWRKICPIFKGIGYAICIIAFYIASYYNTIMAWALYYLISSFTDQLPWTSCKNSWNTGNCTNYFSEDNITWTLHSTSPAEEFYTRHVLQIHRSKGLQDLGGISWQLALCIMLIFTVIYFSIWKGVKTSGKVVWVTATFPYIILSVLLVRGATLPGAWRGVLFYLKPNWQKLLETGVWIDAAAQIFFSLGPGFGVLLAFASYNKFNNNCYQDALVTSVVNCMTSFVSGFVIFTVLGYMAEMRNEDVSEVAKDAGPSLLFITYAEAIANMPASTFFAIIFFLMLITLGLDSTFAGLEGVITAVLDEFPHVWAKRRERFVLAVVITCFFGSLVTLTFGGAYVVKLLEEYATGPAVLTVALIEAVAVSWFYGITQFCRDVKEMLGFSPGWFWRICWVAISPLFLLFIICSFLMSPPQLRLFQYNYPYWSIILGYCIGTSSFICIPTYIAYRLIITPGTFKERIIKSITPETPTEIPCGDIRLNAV

[30] = molecular target: Beta-1 adrenergic receptor (Homo sapiens) (UniProt P08588); experiment: Ability to displace [3H]CGP-12177 from Beta-1 adrenergic receptor at concentration of 10e-7 M
[31] = molecular target: Sodium-dependent serotonin transporter (Homo sapiens) (UniProt P31645); experiment: Ability to recapture 5-HT by displacing [3H]paroxetine at serotonin transporter at concentration of 10e-5 M
D(2) dopamine receptor = D(2) dopamine receptor (Homo sapiens, UniProt P14416); experiment: Ability to displace [3H]YM-0915 from Dopamine receptor D2
[32] = molecular target: Histamine H2 receptor (Rattus norvegicus) (UniProt P25102); experiment: Ability to displace [3H]tiotidine from histamine-H2 receptor at concentration of 10e-7 M
[33] = molecular target: Histamine H1 receptor (Homo sapiens) (UniProt P35367); experiment: Ability to displace [3H]-mepyramine from histamine H1 receptor at concentration of 10e-5 M
Mus musculus [34] = experiment: Antinociceptive activity in the mouse writhing test after intraperitoneal dose of 0.1 mg/kg; format: functional; method in brief: as §2
Mus musculus [35] = experiment: Antinociceptive activity in the mouse writhing test after intraperitoneal dose of 1 mg/kg; format: functional; method in brief: as §2
Mus musculus [36] = experiment: Antinociceptive activity in the mouse writhing test after intraperitoneal dose of 5 mg/kg; format: functional; method in brief: as §2
Mus musculus [37] = experiment: Antinociceptive activity in the mouse writhing test after intraperitoneal dose of 30 mg/kg; format: functional; method in brief: as §2
Mus musculus [38] = experiment: Compound was tested at subtoxic dose of 25 mg/kg in mice; Symptoms are hyperactivity, irritability, stereotypy.; format: ADME, organism-based; design: dose 25 mg/kg; settings: in vivo

5-hydroxytryptamine receptor 4 (Cavia porcellus), sequence (O70528 whole entry): as the sequence (O70528 whole entry) above

## CCN1CCC(COc2nc3ccccc3c3c2CCCN3)CC1
[1]
  inhibition: 55%
[2]
  Ki: 13.1 nM
[3]
  inhibition: 100%

## CCCN1CCC(COc2nc3ccccc3c3c2CCCN3)CC1
[4]
  inhibition: 75%
Mus musculus [5]
  Stretches: 19
[6]
  IC50: 200 nM
[7]
  inhibition: 0%
[8]
  inhibition: 12%
[9]
  inhibition: 61%
[10]
  inhibition: 23%
[11]
  inhibition: 39%
[12]
  inhibition: 70%
Mus musculus [13]
  Stretches: 13.8
Mus musculus [14]
  Stretches: 24.6
[1]
  inhibition: 70%
[15]
  inhibition: 0%
D(1A) dopamine receptor
  IC50: > 100000 nM
[16]
  inhibition: 20%
[17]
  IC50: 0.56 nM
Mus musculus [18]
  Symptoms: Active
Vasopressin V1b receptor
  IC50: 3200 nM
Mus musculus [19]
  Stretches: 12.5
[20]
  IC50: 5000 nM
[21]
  inhibition: 0%
Vasopressin V2 receptor
  IC50: 11000 nM
[22]
  LD50: 37.5 mg/kg
[23]
  IC50: 3400 nM
Mus musculus [24]
  Symptoms: Active
[2]
  Ki: 2.89 nM
[25]
  inhibition: 17%
[26]
  IC50: 9100 nM
[27]
  inhibition: 13%
[28]
  inhibition: 36%
[29]
  inhibition: 0%
[30]
  inhibition: 0%
[31]
  inhibition: 79%
D(2) dopamine receptor
  IC50: 3400 nM
[32]
  inhibition: 0%
[3]
  inhibition: 100%
[33]
  inhibition: 91%

## Cn1cc(C(=O)OCC2CCN(CCNS(C)(=O)=O)CC2)c2ccccc21
Mus musculus [5]
  Stretches: 18.2
Mus musculus [14]
  Stretches: 21.8
Mus musculus [34]
  Stretches: 12.8
Mus musculus [35]
  Stretches: 12.3

## C=CCN1CCC(COc2nc3ccccc3c3c2CCCN3)CC1
[1]
  inhibition: 31%
[3]
  inhibition: 100%

## CN1C(C(=O)Nc2ccccn2)=C(O)c2ccccc2S1(=O)=O [PIROXICAM]
Mus musculus [14]
  Stretches: 24.6
Mus musculus [36]
  Stretches: 2.4

## CCCN1CCC(COc2nc3ccccc3c3c2CCCCN3)CC1
[1]
  inhibition: 55%
[2]
  Ki: 12.7 nM
[3]
  inhibition: 100%

## CC(=O)Oc1ccccc1C(=O)O [ASPIRIN]
Mus musculus [14]
  Stretches: 25.8
Mus musculus [37]
  Stretches: 8.7

## COc1[nH]c2ccc(F)cc2c1C(=O)OCC1CCN(CCNS(C)(=O)=O)CC1
Mus musculus [5]
  Stretches: 16.5
Mus musculus [14]
  Stretches: 20
Mus musculus [34]
  Stretches: 11.5
Mus musculus [35]
  Stretches: 11.2

## CCCCN1CCC(COc2nc3ccccc3c3c2CCCCN3)CC1
[1]
  inhibition: 44%
[2]
  Ki: 16.3 nM
[3]
  inhibition: 100%

## CCCCN1CCC(COc2nc3ccc(Cl)cc3c3c2CCCCN3)CC1
[1]
  inhibition: 0%
[3]
  inhibition: 92%

## CCCCCN1CCC(COc2nc3ccccc3c3c2CCCN3)CC1
[1]
  inhibition: 51%
[2]
  Ki: 12.5 nM
[3]
  inhibition: 100%

## CCCN1CCC(COc2nc3cc(Cl)ccc3c3c2CCCCN3)CC1
[1]
  inhibition: 0%
[3]
  inhibition: 98%

## c1ccc2c3c(c(OCC4CCNCC4)nc2c1)CCCN3
[1]
  inhibition: 24%
[3]
  inhibition: 96%

## CCCCN1CCC(COc2nc3ccc(Cl)cc3c3c2CCCN3)CC1
[1]
  inhibition: 2%
[3]
  inhibition: 100%

## CN1CCC(COc2nc3ccccc3c3c2CCCN3)CC1
[1]
  inhibition: 52%
[2]
  Ki: 79.7 nM
[3]
  inhibition: 100%

## COC(=O)C(c1ccccc1)C1CCCCN1 (centres undefined) [METHYLPHENIDATE]
Mus musculus [38]
  Symptoms: Hyperactivity, irritability, stereotypy

## CCCN1CCC(COc2nc3ccc(Cl)cc3c3c2CCCCN3)CC1
[1]
  inhibition: 5%
[3]
  inhibition: 91%

## CCCN1CCC(COc2nc3ccc(Cl)cc3c3c2CCCN3)CC1
[1]
  inhibition: 0%
[3]
  inhibition: 100%

## CCCCN1CCC(COc2nc3ccccc3c3c2CCCN3)CC1
[1]
  inhibition: 77%
[2]
  Ki: 10 nM
[3]
  inhibition: 100%

## CCN1CCC(COc2nc3ccccc3c3c2CCCCN3)CC1
[1]
  inhibition: 51%
[2]
  Ki: 10.7 nM
[3]
  inhibition: 100%

## CCCCCN1CCC(COc2nc3ccccc3c3c2CCCCN3)CC1
[1]
  inhibition: 0%
[3]
  inhibition: 100%

## C#CCN1CCC(COc2nc3ccccc3c3c2CCCN3)CC1
[1]
  inhibition: 15%
[3]
  inhibition: 100%
